Source: ChEMBL document CHEMBL5154946, “Optimization of Peptide Linker-Based Fluorescent Ligands for the Histamine H1 Receptor” (J Med Chem, 2022)
Activity calls are given as the source filed them. The rule behind the calls is not given here. Square brackets hold non-standard residues; d marks the D form. Peptide text beside a SMILES is read from it. * marks the point of attachment. X1 = O=C(COc1ccc(/C=C/C2=[N+]3C(=Cc4ccc(-c5cccs5)n4[B-]3(F)F)C=C2)cc1)*; Propanoyl(3-Pip(4-O-2-BnPh)) = O=C(CCN1CCC(Oc2ccccc2Cc2ccccc2)CC1)*; X3 = Cc1cc(C)n2c1C=C1C=CC(/C=C/c3ccc(OCC(=O)*)cc3)=[N+]1[B-]2(F)F; BODIPY(FL) = CC1=CC(C)=[N+]2C1=Cc1ccc(CCC(=O)*)n1[B-]2(F)F; X2 = O=C(CCC1=[N+]2C(=Cc3ccc(-c4cccs4)n3[B-]2(F)F)C=C1)*; βAla = NCCC(=O)O

Tests used:
Histamine H1 receptor [1] = target: T1, Histamine H1 receptor (Homo sapiens, UniProt P35367); experiment: Binding affinity to human H1R expressed in CHO cells assessed as shift in histamine-mediated calcium response at 1 uM using Fluo-4AM as a substrate incubated for 1 hrs by calcium mobilization assay based fluorometric analysis; type: cell-based; conditions: filed as antagonist
T1 sequence (P35367 whole entry): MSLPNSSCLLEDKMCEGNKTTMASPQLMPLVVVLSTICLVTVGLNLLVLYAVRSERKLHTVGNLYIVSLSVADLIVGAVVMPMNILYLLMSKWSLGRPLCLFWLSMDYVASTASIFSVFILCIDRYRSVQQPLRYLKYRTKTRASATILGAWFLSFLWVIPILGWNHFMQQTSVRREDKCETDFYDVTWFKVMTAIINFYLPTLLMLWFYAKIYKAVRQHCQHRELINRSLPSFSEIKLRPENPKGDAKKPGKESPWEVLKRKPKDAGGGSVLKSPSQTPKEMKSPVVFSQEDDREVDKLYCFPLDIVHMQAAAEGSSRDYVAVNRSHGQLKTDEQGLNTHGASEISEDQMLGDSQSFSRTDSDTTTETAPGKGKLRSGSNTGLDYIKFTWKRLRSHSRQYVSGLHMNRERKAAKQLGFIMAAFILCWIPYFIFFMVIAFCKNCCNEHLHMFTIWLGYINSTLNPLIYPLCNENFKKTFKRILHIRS

Histamine H1 receptor [2] = target: T1, Histamine H1 receptor; experiment: Binding affinity to human H1R expressed in CHO cells using Fluo-4AM as substrate incubated for 1 hrs by calcium mobilization assay based fluorometric analysis; type: cell-based; conditions: filed as antagonist
[3] = target: Histamine H3 receptor (Homo sapiens) (UniProt Q9Y5N1); experiment: Binding affinity to NLuc-tagged human H3R expressed in HEK293T cell homogenates at 1 uM using NanoGlo as substrate preincubated for 2 hrs followed by substrate addition measured after 5 min in presence of clobenpropit by NanoBRET saturation binding assay; conditions: filed as antagonist, time 125.0 min
Sequence of Histamine H3 receptor (Homo sapiens) (Q9Y5N1 whole entry): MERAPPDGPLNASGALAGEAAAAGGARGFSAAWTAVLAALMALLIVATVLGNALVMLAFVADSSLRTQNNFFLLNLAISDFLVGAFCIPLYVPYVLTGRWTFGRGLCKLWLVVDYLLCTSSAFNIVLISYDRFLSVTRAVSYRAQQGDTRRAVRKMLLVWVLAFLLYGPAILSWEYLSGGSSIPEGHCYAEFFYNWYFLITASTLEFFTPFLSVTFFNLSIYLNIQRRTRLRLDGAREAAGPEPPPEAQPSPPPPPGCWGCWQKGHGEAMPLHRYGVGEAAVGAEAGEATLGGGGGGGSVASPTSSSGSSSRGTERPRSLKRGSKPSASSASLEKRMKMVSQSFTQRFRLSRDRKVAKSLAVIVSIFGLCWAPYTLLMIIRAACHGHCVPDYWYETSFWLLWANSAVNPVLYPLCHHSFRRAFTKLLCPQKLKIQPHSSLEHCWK

[4] = target: Histamine H4 receptor (Homo sapiens) (UniProt Q9H3N8); experiment: Binding affinity to NLuc-tagged human H4R expressed in HEK293T cell homogenates at 1 uM using NanoGlo as substrate preincubated for 2 hrs followed by substrate addition measured after 5 min in presence of clobenpropit by NanoBRET saturation binding assay; conditions: filed as antagonist, time 125.0 min
Sequence of Histamine H4 receptor (Homo sapiens) (Q9H3N8 whole entry): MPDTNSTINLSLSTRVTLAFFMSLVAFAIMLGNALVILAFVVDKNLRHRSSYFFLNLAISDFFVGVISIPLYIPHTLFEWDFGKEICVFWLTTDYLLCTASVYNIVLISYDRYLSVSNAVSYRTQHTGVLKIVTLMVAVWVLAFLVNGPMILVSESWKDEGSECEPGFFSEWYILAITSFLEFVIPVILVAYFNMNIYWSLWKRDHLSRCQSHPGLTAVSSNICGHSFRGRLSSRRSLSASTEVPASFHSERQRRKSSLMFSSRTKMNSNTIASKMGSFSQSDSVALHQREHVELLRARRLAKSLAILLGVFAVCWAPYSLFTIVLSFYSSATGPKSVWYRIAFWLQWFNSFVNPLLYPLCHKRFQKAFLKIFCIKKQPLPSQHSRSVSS

Histamine H1 receptor [5] = target: T1, Histamine H1 receptor; experiment: Binding affinity to human H1R expressed in CHO cells using Fluo-4AM as a substrate incubated for 45 mins by calcium mobilization assay based fluorometric analysis; type: cell-based; conditions: filed as antagonist
Histamine H1 receptor [6] = target: T1, Histamine H1 receptor; experiment: Binding affinity to NLuc-tagged human H1R expressed in HEK293T cells assessed as association rate constant (kon) using furimazine as substrate measured after 90 mins by NanoBRET binding assay; type: cell-based; conditions: filed as antagonist
Outline: (§1)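 Live HEK293T cells expressing Nluc-tagged human H1R; fluorescent ligand added at several concentrations and BRET read in real time every min for 90 min at room temperature. kon and koff obtained from association kinetics; mean residence time taken as 1/koff. Values are means ± SEM of 4–5 separate experiments, each in triplicate.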

Histamine H1 receptor [7] = target: T1, Histamine H1 receptor; experiment: Binding affinity to NLuc-tagged human H1R expressed in HEK293T cells assessed as dissociation rate constant (koff) using furimazine as substrate measured after 90 mins by NanoBRET binding assay; type: cell-based; conditions: filed as antagonist; outline: as §1
Histamine H1 receptor [8] = target: T1, Histamine H1 receptor; experiment: Binding affinity to NLuc-tagged human H1R expressed in HEK293T cells at assessed as ratio of association rate constant to dissociation rate constant by NanoBRET binding assay; type: cell-based; conditions: filed as antagonist
Outline: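 Real-time NanoBRET association kinetics on Nluc-H1R HEK293T cells. Several fluorescent ligand concentrations were tested, with BRET read every min for 90 min at room temperature. pKD was derived from kon/koff. Means ± SEM from 4–5 experiments in triplicate.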

Histamine H1 receptor [9] = target: T1, Histamine H1 receptor; experiment: Displacement of VUF13816-based fluorescent ligand 1 from Nluc-tagged human H1R expressed in HEK293T cells assessed as fold change incubated for 2 hrs by NanoBRET competition binding assay; conditions: filed as antagonist
Histamine H1 receptor [10] = target: T1, Histamine H1 receptor; experiment: Displacement of VUF13816-based fluorescent ligand 1 from Nluc-tagged human H1R expressed in HEK293T cells incubated for 2 hrs by NanoBRET competition binding assay
[11] = Drug localization in plasma membrane of chinese hamster CHO cells expressing YFP-tagged H1R at 1 to 25 nM incubated for 30 min by confocal microscopy; type: ADME, cell membranes, Cricetulus griseus; conditions: 0.5 h, 0.025 µM, dose 1-25 nM
Outline: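 CHO cells expressing YFP-tagged H1R were incubated for 30 min at 37 °C with fluorescent ligand at 1, 5, 10 or 25 nM, with or without 10 μM mepyramine pretreatment to define nonspecific binding. Plasma membrane versus intracellular localization was judged by confocal imaging in red and green channels. Three independent experiments.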

| SMILES | Activity (Histamine H1 receptor [1]) | pKb (Histamine H1 receptor [2]) | other results |
| --- | --- | --- | --- |
| CC(C)[C@H](NC(=O)CCN1CCC(Oc2ccccc2Cc2ccccc2)CC1)C(=O)N[C@@H](CO)C(=O)N[C@@H](CC(N)=O)C(=O)NCCC(=O)N[C@@H](CCCCNC(=O)CCCCC[N+]1=C(/C=C/C=C/C=C2/N(C)c3ccc(S(=O)(=O)[O-])cc3C2(C)C)C(C)(C)c2cc(S(=O)(=O)O)ccc21)C(N)=O | Active | 5.33 |  |
| C[C@H](NC(=O)[C@H](C)NC(=O)[C@H](Cc1ccccc1)NC(=O)CCN1CCC(Oc2ccccc2Cc2ccccc2)CC1)C(=O)NCCC(=O)N[C@@H](CCCCNC(=O)CCCCC[N+]1=C(/C=C/C=C/C=C2/N(C)c3ccc(S(=O)(=O)[O-])cc3C2(C)C)C(C)(C)c2cc(S(=O)(=O)O)ccc21)C(N)=O | Active | 6.09 |  |
| N=C(NCc1ccc(Cl)cc1)SCCCc1c[nH]cn1 |  |  | Activity [3]: Active; Activity [4]: Active |
| C[C@@H](NC(=O)CCN1CCC(Oc2ccccc2Cc2ccccc2)CC1)C(=O)N[C@H](C)C(=O)N[C@H](C)C(=O)NCCNC(=O)CCCCCNC(=O)COc1ccc(/C=C/C2=[N+]3C(=Cc4ccc(-c5cccs5)n4[B-]3(F)F)C=C2)cc1 (stereo in doubt) |  |  | pKb (Histamine H1 receptor [5]): 8.6 |
| Cc1cc(C)n2c1C=C1C=CC(CCC(=O)NCCCC[C@H](NC(=O)CCNC(=O)[C@H](C)NC(=O)[C@H](C)NC(=O)[C@H](Cc3ccccc3)NC(=O)CCN3CCC(Oc4ccccc4Cc4ccccc4)CC3)C(N)=O)=[N+]1[B-]2(F)F ({Propanoyl(3-Pip(4-O-2-BnPh))}-FAA[βAla]K(BODIPY(FL))-NH2) | Active | 7.46 |  |
| C[C@H](NC(=O)[C@H](C)NC(=O)[C@H](Cc1ccccc1)NC(=O)CCN1CCC(Oc2ccccc2Cc2ccccc2)CC1)C(=O)NCCC(=O)N[C@@H](CCCCNC(=O)COc1ccc(/C=C/C2=[N+]3C(=Cc4ccc(-c5cccs5)n4[B-]3(F)F)C=C2)cc1)C(N)=O ({Propanoyl(3-Pip(4-O-2-BnPh))}-FAA[βAla]K(X1)-NH2) | Active | 8.59 | K (Histamine H1 receptor [6]): 0.686 10^6/M/min; K (Histamine H1 receptor [7]): 0.014 min⁻¹; pKd (Histamine H1 receptor [8]): 7.64 |
| C[C@H](NC(=O)[C@H](C)NC(=O)[C@H](Cc1ccccc1)NC(=O)CCN1CCC(Oc2ccccc2Cc2ccccc2)CC1)C(=O)NCCC(=O)N[C@@H](CCCCNC(=O)CCC1=[N+]2C(=Cc3ccc(-c4cccs4)n3[B-]2(F)F)C=C1)C(N)=O ({Propanoyl(3-Pip(4-O-2-BnPh))}-FAA[βAla]K(X2)-NH2) | Active | 6.44 |  |
| Cc1cc(C)n2c1C=C1C=CC(/C=C/c3ccc(OCC(=O)NCCCC[C@H](NC(=O)CCNC(=O)[C@H](C)NC(=O)[C@H](C)NC(=O)[C@H](Cc4ccccc4)NC(=O)CCN4CCC(Oc5ccccc5Cc5ccccc5)CC4)C(N)=O)cc3)=[N+]1[B-]2(F)F ({Propanoyl(3-Pip(4-O-2-BnPh))}-FAA[βAla]K(X3)-NH2) | Active | 6.99 |  |
| CC(C)[C@H](NC(=O)CCN1CCC(Oc2ccccc2Cc2ccccc2)CC1)C(=O)N[C@@H](C)C(=O)N[C@@H](C)C(=O)N[C@H](Cc1ccccc1)C(N)=O ({Propanoyl(3-Pip(4-O-2-BnPh))}-VAA[dF]-NH2) |  |  | fold change (FC) (Histamine H1 receptor [9]): 2 |
| CC(C)[C@H](NC(=O)CCN1CCC(Oc2ccccc2Cc2ccccc2)CC1)C(=O)N[C@@H](CO)C(=O)N[C@@H](C)C(=O)N[C@H](Cc1ccccc1)C(N)=O ({Propanoyl(3-Pip(4-O-2-BnPh))}-VSA[dF]-NH2) |  |  | fold change (FC) (Histamine H1 receptor [9]): 2 |
| CC(C)[C@H](NC(=O)CCN1CCC(Oc2ccccc2Cc2ccccc2)CC1)C(=O)N[C@@H](CO)C(=O)N[C@@H](CC(N)=O)C(=O)N[C@@H](Cc1ccccc1)C(N)=O ({Propanoyl(3-Pip(4-O-2-BnPh))}-VSNF-NH2) |  |  | Ki (Histamine H1 receptor [10]): 89 nM |
| Cc1cc(C)n2c1C=C1C=CC(CCC(=O)NCCCC[C@H](NC(=O)CCNC(=O)[C@H](CC(N)=O)NC(=O)[C@H](CO)NC(=O)[C@@H](NC(=O)CCN3CCC(Oc4ccccc4Cc4ccccc4)CC3)C(C)C)C(N)=O)=[N+]1[B-]2(F)F ({Propanoyl(3-Pip(4-O-2-BnPh))}-VSN[βAla]K(BODIPY(FL))-NH2) | Active | 6.95 |  |
| CC(C)[C@H](NC(=O)CCN1CCC(Oc2ccccc2Cc2ccccc2)CC1)C(=O)N[C@@H](CO)C(=O)N[C@@H](CC(N)=O)C(=O)NCCC(=O)N[C@@H](CCCCNC(=O)COc1ccc(/C=C/C2=[N+]3C(=Cc4ccc(-c5cccs5)n4[B-]3(F)F)C=C2)cc1)C(N)=O ({Propanoyl(3-Pip(4-O-2-BnPh))}-VSN[βAla]K(X1)-NH2) | Active | 8.56 | K (Histamine H1 receptor [6]): 0.839 10^6/M/min; K (Histamine H1 receptor [7]): 0.014 min⁻¹; pKd (Histamine H1 receptor [8]): 7.74; Drug uptake [11]: Active |
| CC(C)[C@H](NC(=O)CCN1CCC(Oc2ccccc2Cc2ccccc2)CC1)C(=O)N[C@@H](CO)C(=O)N[C@@H](CC(N)=O)C(=O)NCCC(=O)N[C@@H](CCCCNC(=O)CCC1=[N+]2C(=Cc3ccc(-c4cccs4)n3[B-]2(F)F)C=C1)C(N)=O ({Propanoyl(3-Pip(4-O-2-BnPh))}-VSN[βAla]K(X2)-NH2) | Active | 6.52 |  |
| Cc1cc(C)n2c1C=C1C=CC(/C=C/c3ccc(OCC(=O)NCCCC[C@H](NC(=O)CCNC(=O)[C@H](CC(N)=O)NC(=O)[C@H](CO)NC(=O)[C@@H](NC(=O)CCN4CCC(Oc5ccccc5Cc5ccccc5)CC4)C(C)C)C(N)=O)cc3)=[N+]1[B-]2(F)F ({Propanoyl(3-Pip(4-O-2-BnPh))}-VSN[βAla]K(X3)-NH2) | Active | 6.96 |  |
| CC(C)[C@H](NC(=O)CCN1CCC(Oc2ccccc2Cc2ccccc2)CC1)C(=O)N[C@@H](CO)C(=O)N[C@@H](CO)C(=O)N[C@H](Cc1ccccc1)C(N)=O ({Propanoyl(3-Pip(4-O-2-BnPh))}-VSS[dF]-NH2) |  |  | fold change (FC) (Histamine H1 receptor [9]): 2 |
| CC(C)[C@H](NC(=O)CCN1CCC(Oc2ccccc2Cc2ccccc2)CC1)C(=O)N[C@@H](CO)C(=O)N[C@@H](Cc1ccc(O)cc1)C(=O)N[C@@H](Cc1ccccc1)C(N)=O ({Propanoyl(3-Pip(4-O-2-BnPh))}-VSYF-NH2) |  |  | Ki (Histamine H1 receptor [10]): 437 nM |
| CC(C)[C@H](NC(=O)CCN1CCC(Oc2ccccc2Cc2ccccc2)CC1)C(=O)N[C@@H](CO)C(=O)N[C@@H](Cc1ccc(O)cc1)C(=O)N[C@H](Cc1ccccc1)C(N)=O ({Propanoyl(3-Pip(4-O-2-BnPh))}-VSY[dF]-NH2) |  |  | fold change (FC) (Histamine H1 receptor [9]): 2 |
